Active and inactive are the calls of the source. The rule behind the calls is not given here.
What was measured:
SH-SY5Y [1] = assay: Inhibition of mPTP opening in human SH-SY5Y cells assessed as increase in calcein fluorescence signal by flow cytometry analysis relative to control; type: cell-based; details: dose or concentration not given here
How it was run: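 mPTP assay: detached SH-SY5Y cells in PBS with 0.6 mM CaCl2 loaded with calcein-AM for 15 min at 37 °C. 0.4 mM CoCl2 plus 0.001 μM agent added for 15 min, then 1 mM TBHP for 3 min.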

[2] = molecular target: T1, Peroxisome proliferator-activated receptor gamma (Homo sapiens) (UniProt P37231); assay: Activation of PPARgamma in human SH-SY5Y cells assessed as increase in Nrf2 mRNA expression level at 0.001 uM incubated for 6 hrs by qPCR analysis; type: cell-based; details: filed as activator
T1 sequence (whole entry): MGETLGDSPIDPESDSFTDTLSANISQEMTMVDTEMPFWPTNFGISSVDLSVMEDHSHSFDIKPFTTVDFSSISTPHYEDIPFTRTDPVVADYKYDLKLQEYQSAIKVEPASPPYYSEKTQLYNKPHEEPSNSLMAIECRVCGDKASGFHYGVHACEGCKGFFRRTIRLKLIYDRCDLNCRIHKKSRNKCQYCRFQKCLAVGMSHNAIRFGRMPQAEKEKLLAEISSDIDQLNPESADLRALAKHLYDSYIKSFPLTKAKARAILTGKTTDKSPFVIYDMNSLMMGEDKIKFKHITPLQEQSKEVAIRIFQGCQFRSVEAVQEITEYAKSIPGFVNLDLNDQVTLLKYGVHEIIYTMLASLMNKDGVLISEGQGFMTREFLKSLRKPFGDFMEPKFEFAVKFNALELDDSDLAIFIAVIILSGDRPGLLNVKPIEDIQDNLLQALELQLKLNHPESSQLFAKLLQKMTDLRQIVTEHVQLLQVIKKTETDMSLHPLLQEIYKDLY
How it was run: (§1)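 SH-SY5Y cells (1 × 10^6/well, 24 h attachment) exposed to test agent alone for 6 h. RNA extracted, cDNA made with oligo-dT primers, SYBR Green qPCR for CAT, GPx1, Nrf2 or SOD1. Expression normalized to RPLP0 and calculated by ΔΔCt against untreated control calibrator. Three independent replicates performed in triplicate; rosiglitazone 10 μM as positive control.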

SH-SY5Y [3] = assay: Cytotoxicity against human SH-SY5Y cells assessed as reduction in cell viability at 0.001 to 1 uM incubated for 24 hrs by MTT assay; type: toxicity, cell-based; details: dose 0.001-1 µM
How it was run: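 MTT viability of SH-SY5Y cells (5 × 10^4/well) after 24 h exposure to 0.001, 0.01, 0.1 and 1 μM. 500 μg/mL MTT for 1 h at 37 °C after Locke's buffer wash; SDS solubilization; absorbance at 595 nm with 1 mg/mL saponin blank subtracted. DMSO vehicle below 0.5%. Triplicate, three independent times.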

[4] = molecular target: T1, Peroxisome proliferator-activated receptor gamma (Homo sapiens); assay: Activation of PPARgamma in H2O2 induced human SH-SY5Y cells assessed as increase in glutathione peroxidase 1 mRNA expression incubated for 6 hrs by qPCR analysis; type: cell-based; details: filed as activator
How it was run: (§2)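 qPCR on SH-SY5Y cells (1 × 10^6/well, attached 24 h) given test agent together with 150 μM H2O2 for 6 h. Total RNA extracted, reverse transcribed with oligo-dT, amplified with SYBR Green and gene-specific primers (CAT, SOD1, GPx1). RPLP0 used as internal normalizer; ΔΔCt relative to H2O2-control calibrator. Three independent replicates in triplicate; rosiglitazone 10 μM as positive control.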

SH-SY5Y [5] = assay: Inhibition of mPTP opening in human SH-SY5Y cells assessed as decrease in cyclophilin D protein expression at 0.001 uM incubated for 6 hrs by Western blot analysis; type: cell-based
How it was run: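 15 μg cytosolic protein run on 4–20% SDS-PAGE, probed with anti-cyclophilin antibody 1:1000, bands normalized to actin. Three replicates in duplicate; percentage of untreated or H2O2 control.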

SH-SY5Y [6] = assay: Inhibition of H2O2 induced ROS release in human SH-SY5Y cells at 1 uM incubated for 6 hrs by carboxy-H2DCFDA staining based assay; type: functional; set-up: scale not given: the % may be the effect or the level left
How it was run: (§3)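 ROS measurement: SH-SY5Y cells exposed to agent and 150 μM H2O2 for 6 h, washed with serum-free medium and loaded with 20 μM carboxy-H2DCFDA for 1 h at 37 °C, then PBS for 30 min. Fluorescence read by plate reader. Vitamin E 25 μM as positive control. Triplicate, three independent times; percentage of untreated control.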

[7] = molecular target: T1, Peroxisome proliferator-activated receptor gamma (Homo sapiens); assay: Activation of PPARgamma in human SH-SY5Y cells at 1 uM incubated for 6 hrs relative to control; type: cell-based; details: filed as activator
How it was run: (§4)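 Nuclear extracts from SH-SY5Y cells (1 × 10^6/well) treated 6 h with 0.001–1 μM agent; rosiglitazone 10 μM as positive control. PPARγ DNA-binding activity measured by ELISA-type transcription factor kit. Absorbance corrected by Bradford protein content and expressed as percentage of control cells. Three independent experiments.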

SH-SY5Y [8] = assay: Antioxidant activity in human SH-SY5Y cells assessed as reversal of H2O2 induced mitochondrial membrane depolarization at 0.001 to 0.1 uM incubated for 6 hrs by TMRM staining based microplate reader analysis; type: functional, cell-based; details: dose 0.001-0.1 µM
How it was run: (§5)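 SH-SY5Y cells (5 × 10^4/well) cotreated with agent and 150 μM H2O2 for 6 h, then loaded with 1 μM TMRM for 30 min at 37 °C. Cells lysed with 50% H2O/DMSO; fluorescence read at 535/590 nm. Vitamin E 25 μM as positive control. Data expressed as percentage of untreated control cells. Triplicate, three independent times.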

[9] = molecular target: T1, Peroxisome proliferator-activated receptor gamma (Homo sapiens); assay: Activation of PPARgamma in H2O2 induced human SH-SY5Y cells assessed as increase in PPARgamma nucleus translocation incubated for 6 hrs by Western blot analysis; type: cell-based; details: filed as activator
How it was run: (§6)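 Western blot on SH-SY5Y cells (1 × 10^6/well) treated 6 h, with or without 150 μM H2O2. Hypotonic lysis gave cytosolic fraction; nuclear extraction buffer gave nuclear fraction. 10 μg nuclear or 15 μg cytosolic protein per lane, anti-PPARγ 1:1000. Bands normalized to lamin B1 (nuclear) or actin (cytosolic); translocation expressed as nuclear/cytosolic ratio. Three replicates in duplicate.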

[10] = molecular target: T1, Peroxisome proliferator-activated receptor gamma (Homo sapiens); assay: Activation of PPARgamma in human SH-SY5Y cells assessed as increase in glutathione peroxidase 1 mRNA expression incubated for 6 hrs by qPCR analysis; type: cell-based; details: filed as activator; how it was run: as §1
[11] = molecular target: T1, Peroxisome proliferator-activated receptor gamma (Homo sapiens); assay: Activation of PPARgamma in H2O2 induced human SH-SY5Y cells assessed as increase in catalase mRNA expression level incubated for 6 hrs by qPCR analysis; type: cell-based; details: filed as activator; how it was run: as §2
SH-SY5Y [12] = assay: Antioxidant activity in human SH-SY5Y cells assessed as protection against H2O2 induced loss of cell viability at 0.001 to 0.1 uM incubated for 6 hrs in presence of H2O2 by MTT assay; type: functional, cell-based; details: dose 0.001-0.1 µM
How it was run: (§7)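 Neuroprotection by MTT: SH-SY5Y cells (5 × 10^4/well) cotreated 6 h with agent plus 150 μM H2O2; vitamin E 25 μM as positive control. Cells washed with Locke's buffer, given 500 μg/mL MTT for 1 h at 37 °C, solubilized with 5% SDS, absorbance read at 595 nm. Saponin 1 mg/mL death control subtracted. Triplicate, three independent times.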

[13] = molecular target: T1, Peroxisome proliferator-activated receptor gamma (Homo sapiens); assay: Activation of PPARgamma in human SH-SY5Y cells assessed as increase in PPARgamma nucleus translocation at 0.001 uM incubated for 6 hrs by Western blot analysis; type: cell-based; details: filed as activator; how it was run: as §6
SH-SY5Y [14] = assay: Antioxidant activity in human SH-SY5Y cells assessed as recovery of H2O2 decreased GSH level at 1 uM incubated for 30 min by fluorescence based microplate reader assay relative to control (reference value: 83 +/- 2%); type: functional; set-up: scale not given: the % may be the effect or the level left; details: 0.5 h
SH-SY5Y [15] = assay: Antioxidant activity in human SH-SY5Y cells assessed as protection against H2O2 induced loss of cell viability at 25 uM incubated for 6 hrs in presence of H2O2 by MTT assay; type: functional, cell-based; how it was run: as §7
SH-SY5Y [16] = assay: Inhibition of H2O2 induced ROS release in human SH-SY5Y cells at 25 uM incubated for 6 hrs by carboxy-H2DCFDA staining based assay; type: functional, cell-based; set-up: scale not given: the % may be the effect or the level left; how it was run: as §3
SH-SY5Y [17] = assay: Inhibition of H2O2 induced ROS release in human SH-SY5Y cells at 0.001 to 1 uM incubated for 6 hrs by carboxy-H2DCFDA staining based assay; type: functional; set-up: scale not given: the % may be the effect or the level left; details: dose 0.001-1 µM; how it was run: as §3
[18] = molecular target: T1, Peroxisome proliferator-activated receptor gamma (Homo sapiens); assay: Activation of PPARgamma in human SH-SY5Y cells assessed as increase in superoxide dismutase 1 mRNA expression at 0.001 uM incubated for 6 hrs by qPCR analysis; type: cell-based; details: filed as activator; how it was run: as §1
SH-SY5Y [19] = assay: Antioxidant activity in human SH-SY5Y cells assessed as recovery of H2O2 decreased GSH level at 0.001 to 1 uM incubated for 30 min by fluorescence based microplate reader assay; type: functional, cell-based; details: dose 0.001-1 µM
[20] = molecular target: T1, Peroxisome proliferator-activated receptor gamma (Homo sapiens); assay: Activation of PPARgamma in human SH-SY5Y cells assessed as transcription activity at 0.001 to 0.1 uM incubated for 6 hrs; type: cell-based; details: filed as activator, dose 0.001-0.1 µM; how it was run: as §4
SH-SY5Y [21] = assay: Inhibition of H2O2 induced ROS release in human SH-SY5Y cells at 0.001 uM incubated for 6 hrs by carboxy-H2DCFDA staining based assay; type: functional; set-up: scale not given: the % may be the effect or the level left; how it was run: as §3
SH-SY5Y [22] = assay: Antioxidant activity in human SH-SY5Y cells assessed as reversal of H2O2 induced mitochondrial membrane depolarization at 0.001 uM incubated for 6 hrs by TMRM staining based microplate reader analysis (reference value: 76 +/- 2%); type: functional; how it was run: as §5
SH-SY5Y [23] = assay: Antioxidant activity in human SHSY-5Y cells assessed as protection against H2O2 induced loss of cell viability at 0.01 uM incubated for 6 hrs in presence of H2O2 by MTT assay (reference value: 76 +/- 4%); type: functional; how it was run: as §7
SH-SY5Y [24] = assay: Antioxidant activity in human SH-SY5Y cells assessed as protection against H2O2 induced loss of cell viability at 0.001 uM incubated for 6 hrs in presence of H2O2 by MTT assay (reference value: 76 +/- 4%); type: functional; how it was run: as §7

Compound	inhibition (SH-SY5Y [1]) [%]	Activity [2]	Activity (SH-SY5Y [3])	Activity [4]	inhibition (SH-SY5Y [5])	Activity (SH-SY5Y [6]) [%]	Activity (SH-SY5Y [8])	Activity [9] [%]	Activity [10]	Activity [11]	Activity (SH-SY5Y [12])	Activity [13] [%]	Activity (SH-SY5Y [14]) [%]	other results
CC(C)(C)OO	54	–	–	–	–	–	–	–	–	–	–	–	–	–
O=C(NCCSSCCNC(=O)/C(Cc1cc(O)c(O)c(Br)c1)=N\O)/C(Cc1ccc(O)c(Br)c1)=N\O	–	Active	Non-Toxic	Active	inactive	99	Active	177	Active	Active	Active	151	117	Activity [7]: 130%
VITAMIN E	–	–	–	–	–	–	–	–	–	–	–	–	–	Activity (SH-SY5Y [15]): 106%; Activity (SH-SY5Y [16]): 101%
O=C(NCCSSCCNC(=O)/C(Cc1cc(Br)c(O)c(-c2cc(C/C(=N\O)C(=O)NCCSSCCNC(=O)/C(Cc3ccc(O)c(Br)c3)=N/O)cc(Br)c2O)c1)=N/O)/C(Cc1ccc(O)c(Br)c1)=N/O [BISAPRASIN]	92	Active	Non-Toxic	Active	inactive	–	Active	–	Active	Active	Active	180	–	Activity (SH-SY5Y [17]): 87%; Activity [18]: Active; Activity (SH-SY5Y [19]): Active; Activity [20]: Active
CN(CCOc1ccc(CC2SC(=O)NC2=O)cc1)c1ccccn1 (centres undefined)	–	–	–	–	–	–	–	139	–	–	–	–	–	–
O=C(NCCSSCCNC(=O)/C(Cc1ccc(O)c(Br)c1)=N/O)/C(Cc1ccc(O)c(Br)c1)=N/O [PSAMMAPLIN A]	–	Active	Non-Toxic	Active	inactive	96	–	150	Active	–	–	136	120	Activity (SH-SY5Y [21]): 101%; Activity (SH-SY5Y [22]): 100%; Activity (SH-SY5Y [23]): 96%; Activity (SH-SY5Y [24]): 100%

— ChEMBL document CHEMBL5385958, “Psammaplin A and Its Analogs Attenuate Oxidative Stress in Neuronal Cells through Peroxisome Proliferator-Activated Receptor γ Activation” (J Nat Prod, 2024)
